The values that follow come from ChEMBL document CHEMBL1150421, “Synthesis and analgesic/anti-inflammatory evaluation of fused heterocyclic ring systems incorporating phenylsulfonyl moiety” (2008).

Test [1] deals with Mus musculus. Nature of the test: Analgesic activity in Albino mouse at 50 mg/kg, po assessed as thermal stimuli reaction time change after 2 hrs mins by hot plate method relative to indomethacin. The format is functional. For orientation: Thermal pain tests record how soon the animal reacts.
Test [2] has as its system Rattus norvegicus. The test is described as follows: Antiinflammatory activity in Albino rat assessed as inhibition of carrageenan-induced edema at 50 mg/kg, po after 3 hrs. On the technique in general: Carrageenan injected into the paw causes an acute inflammation.
The subject of test [3] is Mus musculus. Nature of the test: Analgesic activity in Albino mouse at 50 mg/kg, po assessed as thermal stimuli reaction time change after 1 hr by hot plate method relative to basal level. It counts as functional. In outline: (§1)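 Hot-plate at 52 °C ± 0.1 °C with a 60 s cut-off, six mice per group. Dosing was oral, 50 mg/kg in 2% Tween 80. Latency to paw licking or jumping was recorded before dosing and at 0.5, 1 and 2 h. Results are given as % change from the pre-drug value, with one-way ANOVA and Duncan's test (P < 0.05).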

Test [4] has as its system Rattus norvegicus. The test is described as follows: Antiinflammatory activity in Albino rat assessed as inhibition of carrageenan-induced edema at 50 mg/kg, po after 1 hr.
For test [5], the system named is Mus musculus. The test is described as follows: Analgesic activity in Albino mouse at 50 mg/kg, po assessed as thermal stimuli reaction time change after 1 hr by hot plate method relative to indomethacin. It counts as functional.
In test [6] the test system is Rattus norvegicus. The test is described as follows: Antiinflammatory activity in Albino rat assessed as inhibition of carrageenan-induced edema at 50 mg/kg, po after 5 hrs.
Test [7] relates to Mus musculus. Nature of the test: Analgesic activity against visceral pain in Albino mouse assessed as acetic acid-induced writhing at 50 mg/kg, po after 30 mins relative to indomethacin. It counts as functional. A general note: In writhing tests, fewer writhes than in controls are read as antinociception.
The subject of test [8] is Rattus norvegicus. Nature of the test: Antiinflammatory activity in Albino rat assessed as inhibition of carrageenan-induced edema at 50 mg/kg, po after 2 hrs.
The test system of test [9] is Rattus norvegicus. Nature of the test: Antiinflammatory activity in Albino rat assessed as inhibition of carrageenan-induced edema at 50 mg/kg, po after 6 hrs.
The subject of test [10] is Mus musculus. The test is described as follows: Analgesic activity in Albino mouse at 50 mg/kg, po assessed as thermal stimuli reaction time change after 30 mins by hot plate method relative to indomethacin. The format is functional.
In test [11] the test system is Mus musculus. Nature of the test: Analgesic activity against visceral pain in Albino mouse assessed as acetic acid-induced writhing at 50 mg/kg, po after 30 mins. The format is functional. In outline: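 Mice (20–25 g, acclimatized 1 week, 12 h light/dark, 21–23 °C) given compound orally at 50 mg/kg as a suspension in 2% Tween 80. Negative controls got water in Tween 80. Visceral pain measured as acetic acid-induced writhing; indomethacin 50 mg/kg was the reference.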

The subject of test [12] is Rattus norvegicus. Nature of the test: Antiinflammatory activity in Albino rat assessed as inhibition of carrageenan-induced edema at 50 mg/kg, po after 4 hrs.
The subject of test [13] is Mus musculus. Nature of the test: Analgesic activity in Albino mouse at 50 mg/kg, po assessed as thermal stimuli reaction time change after 30 mins by hot plate method relative to basal level. The format is functional. In outline: as §1
The subject of test [14] is Mus musculus. The test is described as follows: Analgesic activity in Albino mouse at 50 mg/kg, po assessed as thermal stimuli reaction time change after 2 hrs by hot plate method relative to basal level. The format is functional. In a few lines:
as §1

Molecules are shown by their SMILES.

A word on the inhibition in vivo: it is the share of the control response that was lost under treatment. As to `Cc1ccc(-c2c(S(=O)(=O)c3ccccc3)cnc3cc(-c4ccccc4)nn23)cc1`, the Activity in test [1] was 0.19; in [3], 18.6%; in test [5], 0.24; in test [7], 0.32; in [10] it was 0.35; in [11] it was 28%. The Activity in test [13] and in [14] was 15.2% each time. The inhibition in vivo at 50 mg/kg in [2] came to 36.4%; in test [4], 42.5%; in test [6] it was 28.2%; in test [8] it was 41%; in [9], 15.5%; in test [12] it was 22.6%.
In the case of `Cc1ccc(-c2c(S(=O)(=O)c3ccccc3)cnc3cc(-c4ccc(Br)cc4)nn23)cc1`, the Activity was found to be 0.7 in test [1]; 56.4% in test [3]; 0.73 in [5]; 0.76 in test [7]; 0.67 in [10]; 65.2% in [11]. The figures for the Activity in test [13] and in [14] were 29% and 56.4%, respectively. Moreover, the inhibition in vivo at 50 mg/kg is 69.2% in test [2]; 74.1% in [4]; 31.7% in test [6]; 72.6% in [8]; 54.3% in [9]; 26.6% in test [12].
For the molecule `Cc1ccc(-c2c(S(=O)(=O)c3ccccc3)cnc3ncnn23)cc1`, the Activity in test [1] is 0; in test [3] it was 5.3%; in test [5], 0.06; in [7], 0; in test [10], 0.16; in [13], 7.1%. Moreover, the Activity in test [14] was determined as 0%. Further, the inhibition in vivo at 50 mg/kg in [2] was determined as 4.4%; in test [4], 7.5%; in test [6], 2.4%; in test [8], 5.2%; in [9], 1.9%; in test [12], 3.3%.
Take `Cc1ccc(-c2c(S(=O)(=O)c3ccccc3)cnc3cc(C)nn23)cc1`: the Activity in test [1] was found to be 0.07; in test [3] it was 16%; in test [5] it was 0.21; in test [7], 0.35; in test [10], 0.37; in [11] it was 30%. In addition, the Activity in [13] is reported as 16%; in test [14], 5.3%. For the same molecule, the inhibition in vivo at 50 mg/kg in test [2] worked out at 23.2%; in test [4], 25.8%; in test [6], 8.1%; in [8] it was 25.2%; in test [9], 8.7%; in [12], 14%.
`Cc1ccc(-c2c(S(=O)(=O)c3ccccc3)cnc3c(Br)c(-c4ccccc4)nn23)cc1`: the Activity in test [1] came to 0.84; in test [3], 78%; in test [5], 1.02; in [7] it was 0.99; in test [10], 1.02; in test [11], 85.6%. Moreover, the Activity in [13] is recorded as 43.8%; in [14], 68.4%. Moreover, the inhibition in vivo at 50 mg/kg in [2] turned out to be 54.8%; in test [4] it was 65.5%; in [6], 0%; in test [8], 61%; in test [9], 6.6%; in test [12], 12.5%.
Consider `O=S(=O)(c1ccccc1)c1cnc2cc(-c3ccc(Cl)cc3)nn2c1-c1ccc(Br)cc1`, for which the Activity in test [1] was found to be 0.63; in test [3], 72.2%; in test [5], 0.93; in [7], 0.77; in test [10], 0.77; in [11], 66.7%. Moreover, the Activity in test [13] is on record as 33%; in test [14] it was 51.8%. Also, the inhibition in vivo at 50 mg/kg was found to be 24.8% in [2]; 24.2% in test [4]; 13.8% in test [6]; 24.7% in test [8]; 13.2% in test [9]; 18.6% in test [12].
Take `Cc1ccc(-c2c(S(=O)(=O)c3ccccc3)cnc3nc4ccccc4n23)cc1`: the Activity in [1] worked out at 0.26; in test [3], 23%; in test [5], 0.3; in [7], 0.1; in [10], 0.21; in test [11], 9.1%. Also, the Activity in test [13] worked out at 9.2%; in test [14], 21.5%. Further, the inhibition in vivo at 50 mg/kg in test [2] came to 4.2%; in test [4] it was 7.3%; in test [6], 0%; in test [8], 5%; in test [9], 0%; in test [12] it was 0%.
As for `O=S(=O)(c1ccccc1)c1cnc2ncnn2c1-c1ccc(Br)cc1`, the Activity in test [1] is on record as 0.06; in test [3], 6.8%; in [5], 0.08; in test [7], 0.12; in test [10], 0.12; in test [11], 10.8%. In addition, the Activity in test [13] and in test [14] was 5.4% in each case. The inhibition in vivo at 50 mg/kg in test [2] stood at 1.6%; in test [4] it was 2.2%; in test [6], 0.8%; in test [8], 4.2%; in test [9], 0.9%; in test [12] it was 1.3%.
As to `Cc1ccc(-c2cc3ncc(S(=O)(=O)c4ccccc4)c(-c4ccc(C)cc4)n3n2)cc1`, the Activity in test [1] amounted to 0.71; in [3], 67.1%; in test [5], 0.87; in test [7], 0.86; in test [10] it was 0.58; in [11], 74.4%. The Activity in [13] came to 25%; in [14], 57.5%. The inhibition in vivo at 50 mg/kg in test [2] stood at 31.2%; in [4], 54.6%; in test [6] it was 17%; in test [8], 42.6%; in test [9], 11.6%; in [12], 20%.
As for `Cc1cc2ncc(S(=O)(=O)c3ccccc3)c(-c3ccc(Br)cc3)n2n1`, the Activity in test [1] amounted to 0.49; in [3] it was 44.1%; in test [5] it was 0.57; in test [7], 0.65; in test [10], 0.63; in [11], 56.4%. Also, the Activity in test [13] was 27%; in [14] it was 39.7%. The inhibition in vivo at 50 mg/kg in test [2] stood at 4.4%; in [4], 7.4%; in test [6] it was 0%; in [8], 5.2%; in test [9] it was 0%; in [12] it was 0%.
On to `COc1ccc2c(c1)c(CC(=O)O)c(C)n2C(=O)c1ccc(Cl)cc1` [INDOMETHACIN], for which the inhibition in vivo at 50 mg/kg in [2] was 44%; in test [4] it was 77%; in [6], 28.4%; in test [8], 56%; in [9], 50%; in test [12], 28.7%. Besides, the Activity in [3] is reported as 77.2%; in test [11] it was 85.8%; in test [13], 43%; in test [14] it was 81%.
